M1 antag: antagonists of rat M1 muscarinic receptor. B-score at 10 µM. P08482. 3.4% of 64,000 active. CHO-M1 cells, Fluo-4 calcium, ACh EC80 antagonist mode; active compounds read low;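 active means calcium fluorescence response, raw or row-and-column corrected B-score, differing from the plate sample mean either way at a set confidence level, mostly lower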
S1P1 ag pot: S1P1 (human) agonism or agonism potentiation | P21453 | S1P1 CRE-bla cells, forskolin, beta-lactamase FRET, potentiator mode; S1P1 agonist co-added at EC20, 2 nM; 100% = saturating reference agonist, 0% = basal | activation, % at 9.5 µM | 0.57% of 56,000 active;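 active means activation above a cutoff set at the mean activation of all tested compounds plus 3 SD, cut at about 54% in these data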;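 further: forskolin at 4 µM as EC80 and the EC20 agonist is SEW2871; 100% = SEW2871 at its EC100 plus forskolin at EC80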
M1 ag: activates the M1 muscarinic receptor; 3% of 64,000 active; CHO-M1 cells, Fluo-4 calcium fluorescence, agonist mode; active compounds read high; AID 626; B-score at 10 µM;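 active means fluorescence rise, raw or as B-score row- and column-corrected plate score, outside the 99.7% band of its plate's samples, either direction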
D1 allo mod: allosterically modulates the human D1 dopamine receptor; HEK293 D1, CRE-luciferase, dopamine EC30 potentiation; actives deviate in either direction; B-score at 10 µM; 5.9% of 58,000 active; AID 641;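 active means luminescence count or its row- and column-corrected plate score outside the 99.7% band of the plate's sample wells, on either side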
Target sequence (P21728 whole entry, looked up): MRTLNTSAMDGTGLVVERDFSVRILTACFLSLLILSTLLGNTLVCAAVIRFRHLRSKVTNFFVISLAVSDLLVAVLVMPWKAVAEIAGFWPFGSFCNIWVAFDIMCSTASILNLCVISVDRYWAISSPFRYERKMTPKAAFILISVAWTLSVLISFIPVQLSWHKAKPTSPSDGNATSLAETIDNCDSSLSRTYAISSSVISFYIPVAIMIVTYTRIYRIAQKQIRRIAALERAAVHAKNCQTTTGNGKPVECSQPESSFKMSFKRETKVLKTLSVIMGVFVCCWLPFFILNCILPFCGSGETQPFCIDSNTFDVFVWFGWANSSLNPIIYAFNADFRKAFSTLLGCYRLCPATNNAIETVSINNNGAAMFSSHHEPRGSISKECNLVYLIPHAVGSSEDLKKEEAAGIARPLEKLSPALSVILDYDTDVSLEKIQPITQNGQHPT
S1P3 agonist: S1P3 (human) receptor agonism; Q99500; S1P3 NFAT-BLA reporter cells, FRET ratio; relative to 1 µM S1P, basal subtracted; activation, % at 4.5 µM; 0.1% of 60,000 active;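 active means activation above the screen-wide mean plus 3 SD, cut at about 4.5% in these data, passing the limit was not always enough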
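Benchmarks: high control 1 µM S1P / System: stable CHO line with human S1P3, Gα16, NFAT-BLA reporter / Dosing: single compound concentration, 4.5 µM final / Timing: 4 h compound at 37 °C, 2 h substrate at RT / Measured by: FRET β-lactamase substrate fluorescence, excitation 405 nm, 460/535 nm emission ratio, background-subtracted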
D1 PAM confirm: D1 receptor (human) allosteric modulation, confirmed; shares compounds with D1 allo mod; HEK293 D1 CRE-luciferase, dopamine EC30 potentiation; active compounds read high; luminescence at 10 µM; 88% of 2,200 active;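 active means luminescence in either of two replicates above the same-plate mean plus 3 SD of the low-dose dopamine control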
D1 ag no DA: secondary test of D1 modulators: activity without dopamine. HEK293 D1 CRE-luciferase, luminescence, no dopamine; active compounds read high. 0.8% of 1,900 active. luminescence at 10 µM. shares compounds with D1 allo mod; in the data active means luminescence above about 3900
Isoprot counter: counter-screen for D1 modulators: isoproterenol response in HEK293 cells; shares compounds with D1 allo mod; HEK293 D1 CRE-luciferase, isoproterenol EC30 counter-screen; active compounds read high; luminescence at 10 µM; 63% of 2,200 active;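 active means luminescence in either replicate above plate mean of wells with a partly effective reference agonist dose plus 3 SD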;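 further: isoproterenol raises cAMP through native beta-adrenoceptor Gs so signal bypasses D1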
Starred values were filed as active, the others as inactive; / = not tested or not shown. Only some compounds are listed: those with a hit (about 11% of all), similar ones and a draw of the others.

SMILES	M1 antag	S1P1 ag pot	M1 ag	D1 allo mod	S1P3 agonist	D1 PAM confirm	D1 ag no DA	Isoprot counter
COc1cc(-c2nc(-c3ccccn3)no2)cc(OC)c1OC	0.344	-55.3	0.109	/	-0.9	/	/	/
COc1cc(OC)cc(C(=O)N2CCC(n3c(C)nc4cc(F)ccc43)CC2)c1	-0.542	-9.2	0.398	0.939	-0.5	/	/	/
C=CCn1c(C(C)NC(=O)COC)nc2ccccc21 (centres undefined)	0.476	-9.0	-0.129	5.4*	-0.5	5084	1624	2296
COc1cccc(-c2cc(C(F)(F)F)n3ncc(C(=O)O)c3n2)c1	-0.993	3.0	0.00978	1.25	1.3	/	/	/
COCCCNC(=O)CN(c1ccc(OC)cc1)S(=O)(=O)c1ccc(NC(C)=O)cc1	-1.15	/	-2.05	-0.353	/	/	/	/
COc1ccc(CCNS(=O)(=O)c2cccc3nsnc23)cc1OC	0.485	-21.4	0.364	2.34	-0.1	/	/	/
COc1ccc(OC)c(N2C(=O)C(Cl)=C(N3CCCCC3)C2=O)c1	-0.642	-5.5	1.63	8.87*	-1.2	6148*	1528	2644
CNC(=O)N(C1=NCC(C)(C)S1)c1ccc(F)c(Cl)c1	0.546	-16.4	0.154	10.8*	-0.6	25560*	1876	5508*
CSc1nc(N2CCOCC2)c2c3c(sc2n1)CCCC3	-0.512	-40.2	-0.957	10.9*	-1.0	11612*	1664	4140*
CCCn1c2c(c(O)c(C(=O)NC)c1=O)CCCC2	0.117	-12.1	-0.261	4.59*	-0.3	9448*	1536	3324
COc1ccc(-c2cc3nc4n(c(=O)c3s2)CCOC4)cc1	-0.365	11.4	-0.764	/	-2.5	/	/	/
COCCCNc1nc(-c2ccncc2)nc2ccccc12	-1.3	-8.3	3.29	5.68*	-2.3	6996*	/	3008*
COc1ccc2cc3c(N)nn(C(=O)Cc4ccccc4OC)c3nc2c1	0.122	38.6	1.64	2.6*	-1.6	8828*	1504	3504
N#CC1=C(N)N(c2ccc(Br)cc2)C2=C(C(=O)CCC2)C1c1cccnc1 (centres undefined)	/	-2.2	/	0.0422	-0.4	/	/	/
Cn1c(=O)c2[nH]cnc2n(-c2ccccc2)c1=O	0.621	-14.9	1.17	7.33*	-1.0	23812*	1516	4140*
C=C(C)CSc1nc2c(c(=O)[nH]c(=O)n2C)n1CCC(C)C	0.024	-38.0	1.04	11.2*	-1.3	22496*	1732	7888*
COc1ccc(N2CCN(C(=O)c3ccc(OCC4CCCO4)cc3)CC2)cc1 (centres undefined)	-0.278	-50.2	-0.612	-0.437	-0.2	/	/	/
CCOC(=O)c1[nH]cnc1C(=O)Nc1ccccn1	0.0592	-11.8	0.373	3.97*	-0.8	10664*	1452	2932
Cc1cc(=O)oc2cc(OC(C)C(=O)Nc3nccs3)ccc12 (centres undefined)	-0.805	-17.5	-0.777	4.57*	0.0	12128*	1736	3488*
CCCCNC(=O)NS(=O)(=O)c1ccc(NS(=O)(=O)c2ccccc2)cc1	0.245	/	-0.46	-0.264	/	/	/	/
CC(C)(C)C1=Nn2c(nnc2C2CCCCC2)SC1	0.00415	-8.6	-0.456	24.2*	-1.8	19908*	1652	4100*
N#Cc1nc(-c2ccccc2Cl)oc1NCc1ccco1	0.875	-0.9	0.00849	4.74*	-1.2	12632*	1648	4124*
CCC1Oc2ccc(C)cc2N(CC(=O)NCc2cccc(OC)c2)C1=O (centres undefined)	-0.229	-4.4	0.358	-1.12	-0.8	/	/	/
CCCC1(C(=O)OCC)NC(c2ccc(N(C)C)cc2)C2C(=O)N(c3ccc(OCC)cc3)C(=O)C21 (centres undefined)	0.985	0.1	0.179	2.92*	-0.6	4600	1488	2580
COc1ccc(C2CNC(=O)C2)cc1OC1CCCC1 (centres undefined)	-0.243	-26.0	-0.414	44.7*	-0.9	20880*	/	4172*
SMILES	M1 antag	S1P1 ag pot	M1 ag	D1 allo mod	S1P3 agonist	D1 PAM confirm	D1 ag no DA	Isoprot counter
Cc1cc(C(=O)OCC(=O)NC2CCS(=O)(=O)C2)c(C)n1-c1ccccc1 (centres undefined)	-1.67	11.9	0.219	-1.03	-1.2	/	/	/
CC(=O)NCCn1c(SCC#N)nc2ccccc2c1=O	0.217	-0.2	1.47	-0.154	0.5	/	/	/
COc1ccc(C2CC(=O)c3cnc(NC(=O)c4ccccc4OC)nc3C2)c(OC)c1 (centres undefined)	1.35	-3.9	2.87	6.54*	-1.4	15748*	1700	3868*
CC(=O)N1CCN(c2ccc(NC(=O)COc3ccc(Cl)cc3Cl)cc2)CC1	-0.213	2.6	-0.0749	-0.462	-0.3	/	/	/
O=c1cc(CN2CCC3(CC2)OCCO3)c2c(ccc3ccccc32)o1	-0.0215	3.3	-0.0796	5.35*	-1.3	13160*	1728	3368*
COc1cc2c(cc1OC)C(C)N(C(=O)c1cc3ccccc3o1)CC2 (centres undefined)	-0.226	73.2	-0.611	15*	-1.3	16968*	1740	11008*
CCC(CO)Nc1ncnc2c1cnn2-c1ccc(OC)cc1 (centres undefined)	0.123	-7.5	0.171	-2.98	-0.4	/	/	/
COc1cccc2c1OC1(C)CC2/C(=C(\C)O)C(=O)N1 (centres undefined)	/	4.0	/	/	-1.2	/	/	/
O=C(c1ccccc1)c1nc[nH]c1C(=O)Nc1ccccn1	-0.417	-52.1	0.644	4.58*	0.6	9124*	2104	2788
Clc1cccc(Nc2c3c(nc4ncnn24)CCC3)c1	-0.107	-14.9	-1.74	4.71*	0.4	8280*	1584	3144
c1ccc2c(c1)nc(-c1ccncc1)n1nnnc21	-0.273	-12.6	-0.495	3.44	-0.3	/	/	/
CCCCC(c1nnnn1Cc1ccco1)N1CCN(C(=O)c2ccco2)CC1 (centres undefined)	0.191	-20.3	-0.7	-0.577	-0.8	/	/	/
CCCc1nc(S(=O)(=O)Cc2ccc(Cl)cc2Cl)n[nH]1	-0.311	23.7	0.673	-1.61	-1.3	/	/	/
CCNc1nc(NC(C)(C)C)nc(N(C#N)CC)n1	0.059	-71.7	-0.295	29.9*	1.3	23548*	1472	6364*
Cc1ccccc1Cn1c(-c2cncs2)nc2ccccc21	-0.171	-14.1	-0.174	13.7*	-0.2	20248*	/	3224*
CCn1cc2c(c1-c1cccc(C)c1)c(=O)n(C)c(=O)n2C	-0.317	-1.5	0.33	/	-0.4	/	/	/
Cc1cc(C)cc(N(CC(=O)N2CCn3c2nc2ccccc23)S(=O)(=O)c2c(C)noc2C)c1	0.0202	-25.0	-0.222	0.151	-0.5	/	/	/
COc1ccc(N2CCN(c3ccc(NC(=O)c4ccc5c(c4)OCO5)cc3C#N)CC2)cc1	0.854	-23.2	-0.836	6.38*	0.2	5936	/	2328
Cn1c(N2CCC(C(N)=O)CC2)nc2c1c(=O)n(Cc1cccc(Br)c1)c(=O)n2C	0.0926	15.8	-0.869	0.415	-1.0	/	/	/
Cc1noc(C)c1S(=O)(=O)N1CCCC(C(=O)NCc2ccccn2)C1 (centres undefined)	0.246	3.3	-0.471	4.17*	0.4	6380*	1568	2512
